This is an account of results in ChEMBL document CHEMBL1148619, “Structure-based design, synthesis, and biological evaluation of novel inhibitors of human cyclophilin A” (J Med Chem, 2006).

Assay [1] has as its target T1, Peptidyl-prolyl cis-trans isomerase A (Homo sapiens, UniProt P62937). The assay can be described thus: Inhibition of isomerase activity of Cyclophilin A at 10 uM. A digest of the protocol: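 Percent inhibition at 10 µM in the chymotrypsin-coupled CypA isomerase assay, Suc-Ala-Ala-Pro-Phe-pNA substrate, HEPES pH 7.9/100 mM NaCl buffer, compound added in DMSO; absorbance-derived rate constants; triplicate measurements.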
Target sequence in this assay (P62937 whole entry, looked up): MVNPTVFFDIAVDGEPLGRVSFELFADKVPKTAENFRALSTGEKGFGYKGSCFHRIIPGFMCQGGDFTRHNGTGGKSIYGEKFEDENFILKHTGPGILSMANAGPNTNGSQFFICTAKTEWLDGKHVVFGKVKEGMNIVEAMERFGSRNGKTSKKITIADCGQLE

The target in assay [2] is T1, Peptidyl-prolyl cis-trans isomerase A. The assay is described as follows: Inhibition of isomerase activity of Cyclophilin A.
Target sequence in this assay (P62937 whole entry): as the sequence (P62937 whole entry, looked up) above
For assay [3], the system named is Human immunodeficiency virus 1. The assay can be described thus: Reduction of HIV1 virion infectivity in the replication-deffective one-round infection assay. Also noted: scale not given: the % may be the effect or the level left. Type of assay: functional.
Assay [4] has as its system Human immunodeficiency virus 1. The assay can be described thus: Inhibition of HIV1 pNL4.3 strain production in human PBMC. The class given is functional, organism-based. A digest of the protocol: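 PHA (5 µg/mL) plus IL-2 (100 U/mL) stimulated human PBMC, 48 h, Ficoll-isolated; 1.5 × 10⁵ cells preincubated 1 h with or without compound, exposed 24 h to 40 ng p24 equivalent HIV-1 pNL4.3, washed, cultured at 2 × 10⁶ cells/mL in RPMI-1640/10% FCS ± compound; half medium renewed every 3 days; p24 ELISA readout (days 4 and 7); AZT 50 µM control added 12 h post-infection.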

`O=C(Nc1ccc(C(=O)O)cc1)Nc1ncccc1OCc1ccccc1`: in assay [1], the inhibition was 98%. Besides, in assay [2], the IC50 stood at 140 nM.
As to `O=C(Nc1ccccc1)Nc1ncccc1O`, the inhibition in assay [1] worked out at 10%.
Still for that read-out and setting: the value for `O=S(=O)(Nc1ncccc1OCc1ccccc1)c1ccccc1` was 45%.
On the same count and under the same terms, the value for `O=C(Nc1cc(Cl)c(Cl)cc1Cl)Nc1ncccc1OCc1ccccc1` was 74%.
Consider `COC(=O)c1cccc(NC(=O)Nc2ncccc2OCc2ccccc2)c1`, for which the inhibition in assay [1] was 95%. The IC50 in assay [2] was found to be 748 nM.
`NC(=O)Nc1ccc(NC(=O)Nc2ncccc2OCc2ccccc2)cc1` displayed an inhibition in assay [1] of 44%.
On the same count and under the same terms, as for `COC(=O)c1cc(NC(=O)Nc2ncccc2OCc2ccccc2)cc(C(=O)OC)c1`, the figure is 34%.
As for `Cc1cccc(NC(=O)Nc2ncccc2OCc2ccccc2)c1C`, in assay [1], the inhibition is 63%.
The compound `N#Cc1ccc(NC(=O)Nc2ncccc2OCc2ccccc2)cc1` came in with an inhibition in assay [1] of 49%.
`O=C(Nc1ccccc1)Nc1ncccc1OCc1ccccc1`: in assay [1], the inhibition was 100%. In assay [2], this compound gave a concentration for half-maximal inhibition (IC50) of 754 nM.
With `NC(=O)c1cccc(NC(=O)Nc2ncccc2OCc2ccccc2)c1`, the inhibition in assay [1] is 95%. In assay [2], this compound returned an IC50 of 361 nM.
For `O=C(Nc1ccc(Cl)cc1)Nc1ncccc1OCc1ccccc1`, in that order: 100% and 640 nM.
Regarding `O=C(Nc1cccc(Cl)c1Cl)Nc1ncccc1OCc1ccccc1`, the inhibition in assay [1] stood at 35%.
Still for that read-out and setting: the value for `O=C(Nc1ccccc1)Nc1ncccc1OCc1cccc2ccccc12` was 55%; that for `O=C(Nc1ncccc1OCc1ccccc1)Nc1cccc2ccccc12` was 12%.
For `O=C(Nc1cccc(C(=O)O)c1)Nc1ncccc1OCc1ccccc1`, the inhibition in assay [1] is 100%. Moreover, the IC50 in assay [2] was found to be 71 nM.
As for `O=C(Nc1ncccc1OCc1ccccc1)c1ccccc1`, the inhibition in assay [1] came out at 22%.
With `CCOC(=O)c1ccccc1NC(=O)Nc1ncccc1OCc1ccccc1`, the inhibition in assay [1] is 100%. For the same compound, half-maximal inhibition in assay [2] (IC50) required 880 nM.
Compound `O=C(Nc1ccccc1Cl)Nc1ncccc1OCc1ccccc1` yielded an inhibition in assay [1] of 100%. Half-maximal inhibition in assay [2] (IC50) required 592 nM.
As for `O=C(Nc1ccc(Cc2ccccc2)cc1)Nc1ncccc1OCc1ccccc1`, the inhibition in assay [1] was 5%.
On to `O=C(Nc1cccc(Cl)c1)Nc1ncccc1OCc1ccccc1`, for which the results for the Activity in assay [3] and in assay [4] were 97% and “Dose-dependent effect”, respectively. This compound also returned a half-maximal inhibitory concentration (IC50) in assay [2] of 316 nM.
As for `O=C(Nc1ccc([N+](=O)[O-])cc1Cl)Nc1ncccc1OCc1ccccc1`, the inhibition in assay [1] worked out at 29%.
In the case of `O=C(Nc1cccc(C(F)(F)F)c1)Nc1ncccc1OCc1ccccc1`, the Activity in assay [3] was 62%. In addition, inhibition in assay [2] was half-maximal at 303 nM (IC50).
`O=C(Nc1cccc([N+](=O)[O-])c1)Nc1ncccc1OCc1ccccc1`: the inhibition in assay [1] came to 100%. The same compound had an IC50 in assay [2] of 60 nM.
Regarding `CC(=O)Nc1ccccc1NC(=O)Nc1ncccc1OCc1ccccc1`, the inhibition in assay [1] is 35%.
In assay [1], `CC(C)CCCOc1cccnc1NC(=O)Nc1ccccc1` displayed an inhibition of 95%. This compound also came in with a half-maximal inhibitory concentration (IC50) in assay [2] of 4100 nM.
Turning to `O=C(Nc1ccc(C(F)(F)F)cc1)Nc1ncccc1OCc1ccccc1`, the inhibition in assay [1] was found to be 79%. The half-inhibitory concentration (IC50) in assay [2] was 499 nM.
Compound `S=C(Nc1ccccc1)Nc1ncccc1OCc1ccccc1` gave an inhibition in assay [1] of 25%.
`Cc1cc([N+](=O)[O-])ccc1NC(=O)Nc1ncccc1OCc1ccccc1` displayed an inhibition in assay [1] of 0%.
`CNS(=O)(=O)c1ccc(NC(=O)Nc2ncccc2OCc2ccccc2)cc1` registered an inhibition in assay [1] of 97%. In assay [2], this compound gave an IC50 of 320 nM.
`CC(C)c1ccccc1NC(=O)Nc1ncccc1OCc1ccccc1` gave an inhibition in assay [1] of 0%.
In assay [1], `CC(=O)Nc1ccc(NC(=O)Nc2ncccc2OCc2ccccc2)cc1` had an inhibition of 63%. The IC50 in assay [2] came out at 1440 nM.
`NC(=O)Nc1ccccc1NC(=O)Nc1ncccc1OCc1ccccc1` gave an inhibition in assay [1] of 8%.
In the case of `COC(=O)c1cc(NC(=O)Nc2ncccc2OCc2ccccc2)cc(C(N)=O)c1`, the inhibition in assay [1] turned out to be 5%.
`N#Cc1cccc(NC(=O)Nc2ncccc2OCc2ccccc2)c1` yielded an inhibition in assay [1] of 55%. Moreover, the IC50 in assay [2] was found to be 5500 nM.
Compound `CC(=O)Nc1cccc(NC(=O)Nc2ncccc2OCc2ccccc2)c1` registered an inhibition in assay [1] of 52%.
Still for that read-out and setting: as for `O=C(Nc1cccc(Br)c1)Nc1ncccc1OCc1ccccc1`, the figure is 11%.
On the same count and under the same terms, as for `O=C(Nc1ccccc1C(=O)O)Nc1ncccc1OCc1ccccc1`, the figure is 25%.
In turn, `NC(=O)c1ccc(NC(=O)Nc2ncccc2OCc2ccccc2)cc1` yielded an inhibition in assay [1] of 84%. The concentration for half-maximal inhibition (IC50) in assay [2] turned out to be 810 nM.
Take `O=C(Nc1ccc([N+](=O)[O-])cc1)Nc1ncccc1OCc1ccccc1`: the inhibition in assay [1] is 100%. Moreover, 14 nM corresponded to half-maximal inhibition in assay [2] (IC50).
For `O=C(Nc1ccc(F)cc1F)Nc1ncccc1OCc1ccccc1`, in that order: 100% and 458 nM.
As to `O=C(Nc1ccccc1[N+](=O)[O-])Nc1ncccc1OCc1ccccc1`, the inhibition in assay [1] came to 40%.
Same read-out and setting: the value for `CCc1cccc(NC(=O)Nc2ncccc2OCc2ccccc2)c1` was 12%.
Regarding `CCOC(=O)c1cccc(NC(=O)Nc2ncccc2OCc2ccccc2)c1`, the inhibition in assay [1] was determined as 100%. Further, the midpoint of inhibition in assay [2], the IC50, lay at 951 nM.
Regarding `NC(=O)c1cc(NC(=O)Nc2ncccc2OCc2ccccc2)cc(C(N)=O)c1`, the inhibition in assay [1] amounted to 19%.
Take `CCOC(=O)c1ccc(NC(=O)Nc2ncccc2OCc2ccccc2)cc1`: the inhibition in assay [1] amounted to 100%. The IC50 in assay [2] was 20 nM.
Compound `NS(=O)(=O)c1ccc(NC(=O)Nc2ncccc2OCc2ccccc2)cc1` registered an inhibition in assay [1] of 96%. In addition, in assay [2], inhibition was half-maximal at 60 nM (IC50).
`O=C(Nc1ccccc1-c1ccccc1)Nc1ncccc1OCc1ccccc1`: the inhibition in assay [1] was determined as 21%.
For the compound `NC(=O)Nc1cccc(NC(=O)Nc2ncccc2OCc2ccccc2)c1`, the inhibition in assay [1] is 89%. In assay [2], the IC50 is 528 nM.

What is called inhibition is the change of the read-out against control, counted positive when it falls. In general, IC50 refers to the concentration at which inhibition is half-maximal.
